Results gathered from unrelated publications.
Lines come from different studies, so protocols differ.
PDE10A: cAMP and cAMP-inhibited cGMP 3',5'-cyclic phosphodiesterase 10A (PDE10A, Homo sapiens, UniProt Q9Y233)
SLC6A3: Sodium-dependent dopamine transporter (SLC6A3, Homo sapiens, UniProt Q01959)

| SMILES | target | test | system | setting | inhibition [%] |
| --- | --- | --- | --- | --- | --- |
| COc1ccc2c(Cc3cccc(-c4ccccc4)c3)ccnc2c1 | PDE10A | enzyme activity, inhibitor, FP |  | 0.1 µM | 22 |
| NC/C(=C\F)COc1cccc(Cn2c(=S)[nH]c(=O)c3[nH]cnc32)c1 | SLC6A3 | ligand displacement, radioligand |  | 10 µM | < 50 |
| Cc1cc(O)c(-c2ccc([C@@H](C)CN(C)C)cc2)c2c1[nH]c(=O)c1sccc12 | Serine/threonine-protein kinase ATR (ATR, Homo sapiens, UniProt Q13535) | cell-free assay, inhibitor |  | 0.1 µM, lysate | 8.12 |
| CCN1/C(=C/C(C)=O)Sc2ccc(F)cc21 | D(3) dopamine receptor (DRD3, Homo sapiens, UniProt P35462) | ligand displacement, radioligand |  | 10 µM | 0 |
| CC(C)C[C@H](NC(=O)[C@@H](NC(=O)[C@@H](NC(=O)[C@@H]1CCCN1C(=O)[C@@H](N)CCC(=O)O)C(C)C)[C@@H](C)O)C(=O)N[C@H](C(=O)O)[C@@H](C)O | Angiotensin-converting enzyme (ACE, Homo sapiens, UniProt P12821) | enzyme activity, inhibitor |  | 1.4 mM | 47.2 |
| O[C@@H]1[C@H](O)[C@@H]2C[C@@H]2[C@H]1n1cnc2c(NCCC3CC3)nc(I)nc21 | SLC6A3 | ligand displacement, radioligand |  | 10 µM | 9 |
| COc1ccc2c(Cc3cccc(-c4ccccc4)c3)nccc2c1 | PDE10A | enzyme activity, inhibitor, FP |  | 0.1 µM | 3 |
| O[C@@H]1[C@H](O)[C@@H]2C[C@@H]2[C@H]1n1cnc2c(NCCC3CC3)ncnc21 | SLC6A3 | transporter uptake, inhibitor, radiometric | HEK293 | 20 nM | 50 |
| COc1ccc2ccnc(Cc3ccc(OC)c(OC)c3)c2c1 | PDE10A | enzyme activity, inhibitor, FP |  | 0.1 µM | 11 |
| CCOC(=O)[C@@]12C[C@@H]1[C@@H](n1cnc3c(NCc4cccc(Cl)c4)nc(C#Cc4ccc(Cl)s4)nc31)[C@H](O)[C@@H]2O | SLC6A3 | ligand displacement, radioligand |  | 10 µM | 75 |
| c1ccc2c(Cc3ccc4cnn(C5COC5)c4c3)nccc2c1 | PDE10A | enzyme activity, inhibitor, FP |  | 0.1 µM | 6 |
| CCOC(=O)[C@@]12C[C@@H]1[C@@H](n1cnc3c(NCCCCCCc4ccccc4)nc(C#Cc4ccc(Cl)s4)nc31)[C@H](O)[C@@H]2O | SLC6A3 | ligand displacement, radioligand |  | 10 µM | 23 |
| COc1cc2ncnc(Cc3cccc(-c4ccccc4OC)c3)c2cc1OC | PDE10A | enzyme activity, inhibitor, FP |  | 0.1 µM | 31 |
| CCOC(=O)[C@@]12C[C@@H]1[C@@H](n1cnc3c(NCCCCCc4ccccc4)nc(I)nc31)[C@H](O)[C@@H]2O | SLC6A3 | ligand displacement, radioligand |  | 10 µM | 85 |
| C#Cc1cc(-c2cc(Nc3nc(N[C@@H](C)c4ccc(F)cn4)ncc3Cl)n[nH]2)ccc1C=O | Dual specificity protein kinase CLK4 (CLK4, Homo sapiens, UniProt Q9HAZ1) | enzyme activity, inhibitor |  | 0.2 µM | 53.5 |
